# In ChEMBL document CHEMBL1133178, “Synthesis and evaluation of "AZT-HEPT", "AZT-pyridinone", and "ddC-HEPT" conjugates as inhibitors of HIV reverse transcriptase” (J Med Chem, 2000):
# Key:
# [1] = biological target: Human immunodeficiency virus type 1 reverse transcriptase (Human immunodeficiency virus 1) (UniProt Q72547); test: Cytotoxic concentration which reduces the cell viability of HIV-1 LAI infected T4 lymphoblastoid CEM-SS cells by 50%; type: functional, cell-based
# MT4 [2] = test: Cytotoxic concentration which reduces the cell viability of HIV-1 IIIB infected T4 lymphoblastoid MT-4 cells by 50%; type: functional; conditions: Homo sapiens
# Outline: (§1)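 Cytotoxicity was run in parallel, in the same experiment, on uninfected, compound-treated MT-4 or CEM-SS cells cultured 5 days. Viability was measured by MTT reduction to formazan (OD 540 nm). CC50 is the concentration reducing viability by 50%, calculated by median-effect analysis; means of duplicates.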
# MT4 [3] = test: Effective concentration required to achieve 50% inhibition of HIV-1 IIIB multiplication in hT4 lymphoblastoid MT-4 cells using MTT assay; type: functional, cell-based; conditions: Homo sapiens
# Outline: (§2)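 MT-4 cells infected with 50 TCID50 of HIV-1 IIIB; 30 min adsorption, free virus washed off, then cultured with a range of compound concentrations for 5 days. Protection from virus-induced cytopathogenicity was read by MTT reduction (OD 540 nm). EC50 taken from a median-effect plot of dose-effect data; means of duplicate experiments.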
# [4] = (§3) Cytotoxic concentration which reduces the cell viability of HIV-1 IIIB infected PBM (peripheral blood mononuclear) cells; type: functional; conditions: Homo sapiens
# [5] = Effective concentration required to achieve 50% inhibition of HIV-1 IIIB multiplication in PBM (peripheral blood mononuclear) cells; type: functional, Homo sapiens
# [6] = Effective concentration required to achieve 50% inhibition of HIV-2 D194 multiplication in PBM (peripheral blood mononuclear) cells; type: functional, Homo sapiens
# MT4 [7] = test: Cytotoxic concentration. which reduces the cell viability of […] T4 lymphoblastoid MT-4 cells by 50%; type: functional; conditions: Homo sapiens; outline: as §1
# [8] = Effective concentration. required to achieve 50% inhibition of HIV-2 D194 multiplication in PBM (peripheral blood mononuclear) cells; type: functional, Homo sapiens
# CEM-SS = test: Effective concentration required to achieve 50% inhibition of HIV-1 181C (nevirapine-resistant HIV-1) multiplication in CEM-SS cells.; type: functional, cell-based; conditions: Homo sapiens
# Outline: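 CEM-SS cells infected with 100 TCID50 of nevirapine-resistant HIV-1, 30 min adsorption, then washed to remove free virus. Cultured with a range of compound concentrations for 5 days. Virus production read as reverse transcriptase activity of virions released into culture supernatants. EC50 taken from a computer-generated median effect plot of dose-effect data; means of duplicate experiments.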
# MT4 [9] = test: as §3; type: functional, cell-based; conditions: Homo sapiens
# [10] = concentration of compound which reduces the cell viability by 50% against PBM (peripheral blood mononuclear) cells infected with HIV-1 IIIB cells.; type: functional; conditions: Homo sapiens
# [11] = biological target: Human immunodeficiency virus type 1 reverse transcriptase (Human immunodeficiency virus 1) (UniProt Q72547); test: Cytotoxic conc. which reduces the cell viability of HIV-1 LAI infected T4 lymphoblastoid CEM-SS cells by 50%; type: functional, cell-based
# MT4 [12] = test: Cytotoxic conc. which reduces the cell viability of […] T4 lymphoblastoid MT-4 cells by 50%; type: functional; conditions: Homo sapiens; outline: as §1
# [13] = Effective conc. required to achieve 50% inhibition of HIV-1 IIIB multiplication in PBM (peripheral blood mononuclear) cells; type: functional, Homo sapiens
# [14] = Effective conc. required to achieve 50% inhibition of HIV-2 D194 multiplication in PBM (peripheral blood mononuclear) cells; type: functional, Homo sapiens
# MT4 [15] = test: Effective concentration. required to achieve 50% inhibition of HIV-1 IIIB multiplication in hT4 lymphoblastoid MT-4 cells using MTT assay; type: functional, cell-based; conditions: Homo sapiens; outline: as §2
EC50 [5] [µM],EC50 [6] [µM],SMILES,CC50 [1] [µM],CC50 (MT4 [2]) [µM],EC50 (MT4 [3]) [µM],CC50 [4] [µM],further results
,,CCc1c(C)nc(O)c(NC(=O)CCCCCCCCC(=O)OC)c1Cc1cc(C)cc(C)c1,> 10,,,,
2.9,4.7,NCCCCCCCCCCCCNc1ccn(C2CCC(CO)O2)c(=O)n1 (configuration not stated),48,> 100,100,61,
,,CCc1c(C)nc(O)c(NC(=O)CCCC(=O)O)c1Cc1cc(C)cc(C)c1,28,,,,
,,CCc1c(C)nc(O)c(NC(=O)CCCC(=O)OC)c1Cc1cc(C)cc(C)c1,> 100,,,,
> 100,,COC(=O)CCc1cn(C2CC(N=[N+]=[N-])C(CO)O2)c(=O)[nH]c1=O (configuration not stated),> 100,,> 100,> 100,CC50 (MT4 [7]): > 100 µM; EC50 [8]: > 100 µM
2.1,8,CCOC(=O)CCn1c(=O)c(C)cn(C2CC(N=[N+]=[N-])C(CO)O2)c1=O (configuration not stated),> 100,> 100,4.3,> 100,
,,CCc1c(C)nc(O)c(NC(=O)CCCCCCCCCN)c1Cc1cc(C)cc(C)c1,> 66,,,,
40,> 100,Cc1cn(C2CC(N=[N+]=[N-])C(CO)O2)c(=O)n(CCC(=O)NCCCCCCCCCCN)c1=O (configuration not stated),60,> 100,> 100,80,
,,CCc1c(C)nc(O)c(NC(=O)CCCCCCCCC(=O)O)c1Cc1cc(C)cc(C)c1,> 10,,,,
,,Cc1cn([C@H]2C[C@H](N=[N+]=[N-])[C@@H](CO)O2)c(=O)[nH]c1=O [ZIDOVUDINE],,,0.02,75,CC50 [11]: > 100 µM; CC50 (MT4 [12]): > 100 µM; EC50 [13]: 0.001 µM; EC50 [14]: 0.006 µM
75,68,[N-]=[N+]=NC1CC(n2cc(CCC(=O)NCCCCCCCCCCN)c(=O)[nH]c2=O)OC1CO (configuration not stated),38,60,> 100,77,
> 100,> 100,[N-]=[N+]=NC1CC(n2cc(CCC(=O)NCCCCN)c(=O)[nH]c2=O)OC1CO (configuration not stated),> 100,> 100,,> 100,EC50 (MT4 [15]): > 100 µM
,,CCc1c(C)nc(O)c(NC(=O)CNC(=O)CN)c1Cc1cc(C)cc(C)c1,> 100,,,,
,,CCc1c(C)nc(O)c(NC(=O)CCCCCCCCCNC(=O)OC(C)(C)C)c1Cc1cc(C)cc(C)c1,> 10,,,,
> 100,> 100,COC(=O)CCCNC(=O)CCc1cn(C2CC(N=[N+]=[N-])C(CO)O2)c(=O)[nH]c1=O (configuration not stated),> 100,75,> 100,> 100,
,,Nc1ccn([C@H]2CC[C@@H](CO)O2)c(=O)n1 [ZALCITABINE],,,2.4,10,CC50 [11]: 34 µM; CC50 (MT4 [12]): > 100 µM; EC50 [13]: 0.016 µM; EC50 [14]: 0.07 µM
,,CCc1c(C)nc(O)c(N)c1Cc1cc(C)cc(C)c1,> 10,,,,
,,CCc1c(C)nc(O)c(NC(=O)CNC(=O)CNC(=O)OC(C)(C)C)c1Cc1cc(C)cc(C)c1,> 100,,,,

SMILES,EC50 [5] [µM],EC50 [6] [µM],CC50 [1] [µM],CC50 (MT4 [2]) [µM],EC50 (MT4 [3]) [µM],CC50 [4] [µM],further results
CCc1c(Sc2cc(C)cc(C)c2)n(CCCCC(=O)NCCCCNC(=O)CCc2cn(C3CC(N=[N+]=[N-])C(CO)O3)c(=O)[nH]c2=O)c(=O)[nH]c1=O (configuration not stated),4.3,> 50,> 55,> 10,> 10,> 50,EC50 (CEM-SS): > 50 µM
CCc1c(Sc2cc(C)cc(C)c2)n(CCCCC(=O)NCCCCCCCCCCNC(=O)CCc2cn(C3CC(N=[N+]=[N-])C(CO)O3)c(=O)[nH]c2=O)c(=O)[nH]c1=O (configuration not stated),5.1,> 25,> 25,10,,,EC50 (CEM-SS): > 25 µM; EC50 (MT4 [9]): > 10 µM; CC50 [10]: > 25 µM
CCc1c(Sc2cc(C)cc(C)c2)n(CCCCC(=O)NCCCCCCCCCCCCNc2ccn(C3CCC(CO)O3)c(=O)n2)c(=O)[nH]c1=O (configuration not stated),0.46,,> 25,> 10,6.2,> 10,EC50 (CEM-SS): 0.53 µM
CCc1c(Sc2cc(C)cc(C)c2)n(CCCCC(=O)OC)c(=O)[nH]c1=O,0.18,> 33,> 33,> 10,0.33,> 33,EC50 (CEM-SS): > 33 µM
CCc1c(Sc2cc(C)cc(C)c2)n(CCCCC(=O)NCCCCCCCCCCNC(=O)CCn2c(=O)c(C)cn(C3CC(N=[N+]=[N-])C(CO)O3)c2=O)c(=O)[nH]c1=O (configuration not stated),5.5,> 25,> 25,> 10,> 10,> 25,EC50 (CEM-SS): 23 µM
